According to ChEMBL document CHEMBL1134541, “Potent and selective carboxylic acid-based inhibitors of matrix metalloproteinases” (J Med Chem, 2001):
In brackets after ≈: the same amount, converted by molar mass.

What was measured:
[1] = biological target: T1, Matrilysin (Homo sapiens, UniProt P09237); experiment: Inhibitory activity against matrix metalloprotease-7
T1 sequence (P09237 whole entry): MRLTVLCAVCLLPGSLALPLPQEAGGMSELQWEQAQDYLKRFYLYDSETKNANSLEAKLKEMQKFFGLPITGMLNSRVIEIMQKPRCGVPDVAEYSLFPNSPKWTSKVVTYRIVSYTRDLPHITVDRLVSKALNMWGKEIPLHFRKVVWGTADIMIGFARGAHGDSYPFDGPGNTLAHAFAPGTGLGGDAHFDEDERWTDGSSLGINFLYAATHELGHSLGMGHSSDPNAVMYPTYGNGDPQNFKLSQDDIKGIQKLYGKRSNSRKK
Summary of the method: (§1)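 Inhibition of each enzyme (MMP-1 collagenase-1, MMP-2 gelatinase A, MMP-3 stromelysin, MMP-7 matrilysin, MMP-8 collagenase-2, MMP-9 gelatinase B) was measured at pH 7.4 and reported as binding values. Compounds were tested as racemic mixtures. Standard deviations were under 30% of the mean values.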

[2] = biological target: Matrix metalloproteinase-9 (Homo sapiens, UniProt P14780); experiment: In vitro inhibition of human matrix metalloprotease-9; summary of the method: as §1
[3] = biological target: 72 kDa type IV collagenase (Homo sapiens, UniProt P08253); experiment: In vitro inhibitory activity against matrix metalloprotease-2
[4] = biological target: Neutrophil collagenase (Homo sapiens, UniProt P22894); experiment: Inhibitory activity against matrix metalloprotease-8
[5] = biological target: T2, Stromelysin-1 (Homo sapiens, UniProt P08254); experiment: (§2) In vitro inhibitory activity against matrix metalloprotease-3
[6] = biological target: T3, Interstitial collagenase (Homo sapiens, UniProt P03956); experiment: (§3) In vitro inhibitory activity against matrix metalloprotease-1
T3 sequence (P03956 whole entry): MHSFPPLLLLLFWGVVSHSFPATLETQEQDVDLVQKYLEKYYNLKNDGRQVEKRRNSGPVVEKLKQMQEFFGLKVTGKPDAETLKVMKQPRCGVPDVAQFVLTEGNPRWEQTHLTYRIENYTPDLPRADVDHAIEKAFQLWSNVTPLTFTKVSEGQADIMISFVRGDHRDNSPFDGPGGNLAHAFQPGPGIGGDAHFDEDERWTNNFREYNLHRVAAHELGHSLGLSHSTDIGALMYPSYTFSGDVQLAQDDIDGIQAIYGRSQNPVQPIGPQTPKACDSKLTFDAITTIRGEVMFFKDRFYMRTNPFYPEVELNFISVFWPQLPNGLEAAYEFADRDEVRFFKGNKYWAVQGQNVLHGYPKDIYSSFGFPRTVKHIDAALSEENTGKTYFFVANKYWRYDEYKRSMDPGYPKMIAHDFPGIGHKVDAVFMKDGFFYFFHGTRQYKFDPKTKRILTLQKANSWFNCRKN

[7] = biological target: Collagenase 3 (Homo sapiens, UniProt P45452); experiment: In vitro inhibitory activity against matrix metalloprotease-13
[8] = physchem
[9] = biological target: T3, Interstitial collagenase; experiment: as §3; summary of the method: as §1; remark: listed apart in the source
[10] = biological target: T2, Stromelysin-1; experiment: as §2; summary of the method: as §1; remark: listed apart in the source

Chain of 72 kDa type IV collagenase (P08253 whole entry): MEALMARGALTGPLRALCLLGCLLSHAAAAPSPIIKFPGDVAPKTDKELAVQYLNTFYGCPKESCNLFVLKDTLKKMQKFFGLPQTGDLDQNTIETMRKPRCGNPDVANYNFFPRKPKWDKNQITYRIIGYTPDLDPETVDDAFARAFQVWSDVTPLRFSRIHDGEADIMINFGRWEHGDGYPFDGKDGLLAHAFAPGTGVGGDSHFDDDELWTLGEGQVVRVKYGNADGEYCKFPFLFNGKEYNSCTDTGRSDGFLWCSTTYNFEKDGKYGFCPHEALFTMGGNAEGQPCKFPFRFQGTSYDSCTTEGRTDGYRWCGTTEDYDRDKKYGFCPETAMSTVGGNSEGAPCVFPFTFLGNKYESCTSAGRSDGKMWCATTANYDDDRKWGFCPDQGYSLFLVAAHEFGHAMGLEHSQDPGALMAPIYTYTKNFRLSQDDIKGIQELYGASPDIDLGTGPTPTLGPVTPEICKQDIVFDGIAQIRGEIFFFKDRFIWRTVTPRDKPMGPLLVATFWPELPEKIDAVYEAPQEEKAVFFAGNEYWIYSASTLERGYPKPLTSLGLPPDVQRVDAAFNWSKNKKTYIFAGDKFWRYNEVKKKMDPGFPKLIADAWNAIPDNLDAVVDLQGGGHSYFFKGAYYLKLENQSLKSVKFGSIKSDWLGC
Chain of Neutrophil collagenase (P22894 whole entry): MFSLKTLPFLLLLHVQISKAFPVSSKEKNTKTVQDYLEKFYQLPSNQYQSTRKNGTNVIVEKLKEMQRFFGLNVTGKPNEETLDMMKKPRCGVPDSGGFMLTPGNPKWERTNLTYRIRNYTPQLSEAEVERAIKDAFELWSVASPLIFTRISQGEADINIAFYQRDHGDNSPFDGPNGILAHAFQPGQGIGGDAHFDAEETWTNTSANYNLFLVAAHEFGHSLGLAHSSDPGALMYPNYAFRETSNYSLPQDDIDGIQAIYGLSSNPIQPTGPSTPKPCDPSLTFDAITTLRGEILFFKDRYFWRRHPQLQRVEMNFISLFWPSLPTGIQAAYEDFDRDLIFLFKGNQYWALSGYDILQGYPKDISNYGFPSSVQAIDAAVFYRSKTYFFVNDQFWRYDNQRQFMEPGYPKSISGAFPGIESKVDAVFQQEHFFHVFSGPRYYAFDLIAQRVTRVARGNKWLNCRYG
T2 sequence (P08254 whole entry): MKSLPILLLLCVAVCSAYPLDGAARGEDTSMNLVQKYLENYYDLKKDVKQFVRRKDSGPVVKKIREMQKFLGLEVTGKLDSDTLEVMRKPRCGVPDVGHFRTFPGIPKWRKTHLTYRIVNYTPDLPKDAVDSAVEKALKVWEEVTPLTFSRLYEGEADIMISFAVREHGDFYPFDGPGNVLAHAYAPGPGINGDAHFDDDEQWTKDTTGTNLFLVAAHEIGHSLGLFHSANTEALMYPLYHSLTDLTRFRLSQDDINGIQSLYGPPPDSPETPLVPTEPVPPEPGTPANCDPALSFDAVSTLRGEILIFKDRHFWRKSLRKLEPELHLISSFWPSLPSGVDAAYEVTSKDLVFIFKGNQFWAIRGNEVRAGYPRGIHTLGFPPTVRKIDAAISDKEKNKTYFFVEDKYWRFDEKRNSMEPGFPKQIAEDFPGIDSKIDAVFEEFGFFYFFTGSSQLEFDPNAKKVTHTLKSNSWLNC
Chain of Matrix metalloproteinase-9 (P14780 whole entry): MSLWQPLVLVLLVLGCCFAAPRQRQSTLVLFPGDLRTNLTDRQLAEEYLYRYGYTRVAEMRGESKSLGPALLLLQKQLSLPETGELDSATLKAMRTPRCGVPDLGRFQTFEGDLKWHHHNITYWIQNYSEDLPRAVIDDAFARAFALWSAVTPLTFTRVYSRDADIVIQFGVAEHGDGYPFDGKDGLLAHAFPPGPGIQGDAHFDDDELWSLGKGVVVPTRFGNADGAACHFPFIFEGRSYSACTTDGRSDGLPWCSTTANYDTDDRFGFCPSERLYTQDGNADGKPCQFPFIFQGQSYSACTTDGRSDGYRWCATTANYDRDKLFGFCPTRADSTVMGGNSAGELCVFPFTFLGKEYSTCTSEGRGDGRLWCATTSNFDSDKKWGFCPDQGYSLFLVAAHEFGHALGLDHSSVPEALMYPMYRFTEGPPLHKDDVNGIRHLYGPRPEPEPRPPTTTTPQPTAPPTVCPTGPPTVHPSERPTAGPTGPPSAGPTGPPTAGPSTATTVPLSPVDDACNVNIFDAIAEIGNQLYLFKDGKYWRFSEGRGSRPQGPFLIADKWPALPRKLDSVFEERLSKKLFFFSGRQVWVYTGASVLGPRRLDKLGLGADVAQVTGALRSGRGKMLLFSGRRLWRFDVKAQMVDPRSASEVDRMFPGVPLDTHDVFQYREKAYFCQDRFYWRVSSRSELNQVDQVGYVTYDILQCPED

SMILES	IC50 [1]	IC50 [2]	IC50 [3]	IC50 [6]	IC50 [9]	IC50 [10]	IC50 [4]	IC50 [5]	IC50 [7]	solubility [8]
COCCOC(=O)N1CCC(C(NS(=O)(=O)c2ccc(-c3ccc(SC)cc3)cc2)C(=O)O)CC1 (centres undefined)	1.02 µM	0.0073 µM	0.0004 µM	1.08 µM			0.0018 µM	0.0406 µM	0.001 µM	3.5 mg/mL (≈ 6.7 mM)
COCCOC(=O)N1CCC(C(C(=O)O)N(C)S(=O)(=O)c2ccc(-c3ccc(OC)cc3)cc2)CC1 (centres undefined)	3.95 µM	0.0139 µM	0.0009 µM	1.85 µM				0.0696 µM		
COCCOC(=O)N1CCC(C(NS(=O)(=O)c2ccc(-c3ccccc3)cc2)C(=O)O)CC1 (centres undefined)	> 10 µM	0.415 µM	0.0242 µM	6.05 µM			0.0448 µM	0.418 µM	0.0553 µM	
COCCOC(=O)N1CCC(C(C(=O)O)N(CCOC)S(=O)(=O)c2ccc(-c3ccc(OC)cc3)cc2)CC1 (centres undefined)	2.65 µM	0.0091 µM	0.0006 µM	1.22 µM			0.0024 µM	0.0455 µM	0.001 µM	11.1 mg/mL (≈ 19.6 mM)
COCCOC(=O)N1CCC(C(NS(=O)(=O)c2ccc(Oc3ccccc3)cc2)C(=O)O)CC1 (centres undefined)	> 10 µM	0.597 µM	0.0581 µM	> 10 µM			0.0258 µM	0.399 µM	0.14 µM	
COc1ccc(-c2ccc(S(=O)(=O)NC(C(=O)O)C3CCN(C(=O)OC(C)C)CC3)cc2)cc1 (centres undefined)	1.74 µM	0.0117 µM	< 0.0004 µM	1.4 µM			0.0015 µM	0.0418 µM	0.001 µM	0.13 mg/mL (≈ 0.265 mM)
O=C(CC(CSc1ccccc1)C(=O)O)c1ccc(-c2ccc(Cl)cc2)cc1 (centres undefined)	> 10 µM	3.11 µM	0.0913 µM	> 10 µM			0.303 µM		1.57 µM	
CCCCOc1ccc(S(=O)(=O)NC(C(=O)O)C2CCN(C(=O)OCCOC)CC2)cc1 (centres undefined)	> 10 µM	2.99 µM	0.549 µM	> 10 µM			0.294 µM	0.678 µM	0.791 µM	
COCCOC(=O)N1CCC(C(C(=O)O)N(Cc2ccccn2)S(=O)(=O)c2ccc(-c3ccc(OC)cc3)cc2)CC1 (centres undefined)	3.64 µM	0.0187 µM	0.001 µM	3.31 µM			0.0032 µM	0.0861 µM	0.003 µM	
COCCOC(=O)N1CCC(C(NS(=O)(=O)c2ccc(-c3ccc(OC)cc3)cc2)C(=O)O)CC1 (stereo in doubt; 13g)	4.11 µM	0.055 µM	0.0008 µM				0.0034 µM	0.133 µM	0.0035 µM	8.07 mg/mL (≈ 15.9 mM)
COCCOC(=O)N1CCC(C(NS(=O)(=O)c2ccc(-c3ccc(OC)cc3)cc2)C(=O)O)CC1 (stereo in doubt; 14i)		< 0.0004 µM					0.0005 µM	0.0138 µM	0.0004 µM	

Second part, led by results:

IC50 [1]	IC50 [2]	IC50 [3]	IC50 [6]	IC50 [9]	IC50 [10]	SMILES	IC50 [4]	IC50 [5]	IC50 [7]	solubility [8]
> 10 µM	0.553 µM	0.0125 µM				COc1ccc(-c2ccc(S(=O)(=O)NC(CC#Cc3ccccc3)C(=O)O)cc2)cc1 (centres undefined)	0.0094 µM			
3.66 µM	0.0066 µM		1.37 µM			COc1ccc(-c2ccc(S(=O)(=O)N[C@@H](C(=O)O)C3CCN(C(=O)OC(C)(C)C)CC3)cc2)cc1		0.0337 µM		
5.65 µM	0.177 µM	0.0028 µM	5.21 µM			COC(=O)N1CCC(C(NS(=O)(=O)c2ccc(-c3ccc(OC)cc3)cc2)C(=O)O)CC1 (centres undefined)		0.657 µM		
8.51 µM	0.0715 µM		3.49 µM			COc1ccc(-c2ccc(S(=O)(=O)N[C@H](C(=O)O)C3CCN(C(=O)OC(C)(C)C)CC3)cc2)cc1		0.345 µM		
> 10 µM	0.747 µM	0.0066 µM		8.71 µM		COc1ccc(-c2ccc(S(=O)(=O)N[C@H](C(=O)O)C(C)C)cc2)cc1	0.0106 µM	1.89 µM	0.0242 µM	
4.37 µM	0.137 µM	0.0032 µM	4.9 µM			COc1ccc(-c2ccc(S(=O)(=O)NC(C(=O)O)C3CCN(C(=O)CC(C)C)CC3)cc2)cc1 (centres undefined)		0.739 µM		
4.24 µM	1.76 µM	0.053 µM	3.89 µM		4.84 µM	COc1ccc(-c2ccc(S(=O)(=O)NC(C(=O)O)C3CCNCC3)cc2)cc1 (centres undefined)	0.0302 µM		0.264 µM	
2.59 µM	0.0054 µM		1.42 µM			COc1ccc(-c2ccc(S(=O)(=O)NC(C(=O)O)C3CCN(C(=O)OC(C)(C)C)CC3)cc2)cc1 (centres undefined)		0.0564 µM		
8.57 µM	0.0508 µM	0.0011 µM	1.76 µM			COc1ccc(-c2ccc(S(=O)(=O)NC(C(=O)O)C3CCN(C(=O)N4CCOCC4)CC3)cc2)cc1 (centres undefined)		0.221 µM		
9.87 µM	0.0949 µM	0.001 µM	2.76 µM			CCOC(=O)N1CCC(C(NS(=O)(=O)c2ccc(-c3ccc(OC)cc3)cc2)C(=O)O)CC1 (centres undefined)		0.162 µM		
